ChEMBL document CHEMBL1140722, “Inhibition of adenosine deaminase by analogues of adenosine and inosine, incorporating a common heterocyclic base, 4(7)-amino-6(5)H-imidazo[4,5-d]pyridazin-7(4)one” (J Med Chem, 2008)

Tests used:
[1] = Cytotoxicity against human MCF10A cells after 5 days by MTT assay; assay type: cell-based; conditions: MCF-10A, 120 h
Summary of the method: (§1)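 Cells seeded at 2000/well in complete RPMI1640 and left to attach overnight at 37 °C in 5% CO2. Drug added from 20 mM DMSO stocks, final 0.0001–100 µM, eight replicates each. Exposure was continuous for 5 days, then MTT added and formazan read at 550 nm. IC50 and IC100 taken against vehicle controls and day-0 growth. Three independent experiments.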

MCF7 = assay: Cytotoxicity against human MCF7 cells after 5 days by MTT assay; assay type: functional, cell-based; conditions: MCF7, 120 h; summary of the method: as §1
Adenosine deaminase = target: T1, Adenosine deaminase (Bos taurus, UniProt P56658); assay: Inhibition of calf intestine adenosine deaminase
T1 sequence (P56658 whole entry): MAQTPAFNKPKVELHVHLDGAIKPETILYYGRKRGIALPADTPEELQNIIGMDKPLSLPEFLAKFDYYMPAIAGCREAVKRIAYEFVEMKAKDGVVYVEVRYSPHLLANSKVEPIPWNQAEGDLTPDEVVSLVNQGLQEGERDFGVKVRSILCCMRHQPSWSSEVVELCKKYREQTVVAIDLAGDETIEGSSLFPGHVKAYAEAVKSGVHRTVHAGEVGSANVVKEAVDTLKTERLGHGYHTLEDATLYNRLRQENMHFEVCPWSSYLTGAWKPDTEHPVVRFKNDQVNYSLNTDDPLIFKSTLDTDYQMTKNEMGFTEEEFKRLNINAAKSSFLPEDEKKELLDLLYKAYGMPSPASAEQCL
Summary of the method: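 Calf intestine ADA, 2 × 10-3 unit per assay, at 25 °C and pH 7.4. Adenosine hydrolysis to inosine followed as change in optical density per unit time at 265 nm. Seven adenosine concentrations from 30 to 60 µM were run at each inhibitor level of 5 or 15 µM. Ki derived from Lineweaver–Burk plots (1/V vs 1/S).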

Ki (Adenosine deaminase) [µM]	SMILES	IC50 [1] [µM]	IC50 (MCF7) [µM]
52	Nc1n[nH]c(=O)c2ncn([C@H]3C[C@H](O)[C@@H](CO)O3)c12	> 100	97.5
51.4	Nc1n[nH]c(=O)c2ncn([C@@H]3O[C@H](CO)[C@@H](O)[C@H]3O)c12	82.5	23.5
10.6	Nc1n[nH]c(=O)c2c1ncn2[C@@H]1O[C@H](CO)[C@@H](O)[C@H]1O	82.5	27.5
12.1	Nc1n[nH]c(=O)c2c1ncn2[C@H]1C[C@H](O)[C@@H](CO)O1	> 100	> 100
26.5	N/N=C(\N)c1c(C(=O)NN)ncn1[C@@H]1O[C@H](CO)[C@@H](O)[C@H]1O	–	–
